Test results taken from paper PMC6299372 (International Journal of Biological Sciences, 2018).
pIC50, pKd, pKi: −log10 of the molar value.

What was measured:
MsepCSP5 = biological target: T1, MsepCSP5 (Mythimna separata, UniProt A0A5H2NAD7); test: Fluorescence competitive binding assay with the probe 1-NPN; conditions: for pIC50: displacement of 1-NPN from MsepCSP5; for pKi: Ki = IC50/(1+[1-NPN]/K1-NPN); for pKd: dissociation constant (Kd) of MsepCSP5/1-NPN complex, Scatchard plot
T1 sequence (A0A5H2NAD7 1-127): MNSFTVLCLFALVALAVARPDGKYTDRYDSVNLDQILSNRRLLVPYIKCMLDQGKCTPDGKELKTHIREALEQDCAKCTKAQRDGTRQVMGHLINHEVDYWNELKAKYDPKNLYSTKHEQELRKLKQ
Summary of the method: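 Recombinant MsepCSP5 was expressed in E. coli BL21(DE3) as inclusion bodies, refolded, Ni-affinity purified, and His-tag cleaved with enterokinase, then dialyzed into Tris-HCl at pH 5.0 or 7.4. Protein at 2 μM in 30 mM Tris-HCl was titrated with 1-NPN (0–20 μM final). Ex 337 nm, Em 360–600 nm, 25°C. Ligand stocks were in methanol. Kd came from Scatchard plots, and Ki from IC50 corrected for 1-NPN. Three independent replicates.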

M. separata [1] = test: Post-RNAi Y-tube olfactometer bioassay; format: in vivo, Mythimna separata; conditions: 72 h old moths of both sexes, after RNAi
Summary of the method: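 Seven-day-old pupae were injected with dsMsepCSP5 (1 µl of 2.5 µg µL-1) into abdominal segments 3–4. Non-injected and dsGFP-injected pupae served as controls. Pupae were held at 25±1°C and 70±5% RH until eclosion. 72 h-old moths of both sexes were tested in the same Y-tube assay (two volatiles, 10 µl vs liquid paraffin, 10 min per moth). 30 females and 30 males per volatile.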

M. separata [2] = test: Y-tube olfactometer behavioral bioassay; format: in vivo, Mythimna separata; conditions: for males attracted to / preferring the volatile: male moths; for males attracted to / preferring the volatile / females attracted to / preferring the volatile: volatile vs liquid paraffin control, 10 µl volatile; for behavioral response of M. separata to the volatile (in words): male and female moths; for females attracted to / preferring the volatile: female moths
Summary of the method: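 Y-tube olfactometer with arms 3.0 cm × 26 cm, charcoal-filtered humidified air at 6.0 L min-1. 10 µl volatile on 10×10 mm filter paper was set against a liquid paraffin control. Three-day-old moths were isolated about 30 min beforehand, and separate olfactometers were used per sex. Each moth had 10 min to respond. Tests ran in the dark under orange light, 1–2 h after sunset, at 25±1°C and 70±5% RH. 30 females and 30 males per volatile.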

Row | Molecule | pIC50 (MsepCSP5; IC50, pH 5.0) | pIC50 (MsepCSP5; IC50, pH 7.4) | pKi (MsepCSP5; Ki, pH 5.0) | pKi (MsepCSP5; Ki, pH 7.4) | binding affinity to MsepCSP5 (in words) (MsepCSP5; pH 5.0) | other results
1 | c1ccc(Nc2cccc3ccccc23)cc1 [1-NPN, N-phenyl-1-naphthylamine, reference compound] |  |  |  |  |  | pKd (MsepCSP5; pH 5.0): 5.54; pKd (MsepCSP5; pH 7.4): 5.44
2 | C=CC(O)CCCCC (stereo not shown) [1-Octen-3-ol] | 5.04 | 4.79 | 5.36 | 5.19 | high binding affinity | preference of dsMsepCSP5-treated moths for the volatile (in words) (M. separata [1]): non-significant preference
3 | CCCCCC(C)O (stereo not shown) [2-Heptanol] | 5.10 | 4.20 | 5.42 | 4.60 | high binding affinity | males attracted to / preferring the volatile (M. separata [2]): 80%
4 | CCCCCCCCCC(C)=O [2-Undecanone] | 5.29 | 4.67 | 5.61 | 5.07 |  | behavioral response of M. separata to the volatile (in words) (M. separata [2]): no obvious preference
5 | CCCCCCCCCCCC(C)=O [2Tridecanone] | 4.98 | 4.86 | 5.31 | 5.26 |  | 
6 | CCC(O)CC [3-Pentanol] | 4.85 | 4.53 | 5.17 | 4.93 | high binding affinity | females attracted to / preferring the volatile (M. separata [2]): 80%; preference of dsMsepCSP5-treated moths for the volatile (in words) (M. separata [1]): non-significant preference
7 | Cc1ccc(C(C)C)cc1 [4-lsopropyltoluene] |  |  |  |  |  | pKi (MsepCSP5; pH 5.0): 4.84; pIC50 (MsepCSP5; pH 5.0): 4.52; pKi (MsepCSP5; pH 7.4): 4.68; pIC50 (MsepCSP5; pH 7.4): 4.28
8 | CC1=CC[C@@](O)(C(C)C)CC1 [(-)-Terpinen-4-ol] |  |  |  |  |  | pKi (MsepCSP5; pH 5.0): 5.36; pIC50 (MsepCSP5; pH 5.0): 5.04; pKi (MsepCSP5; pH 7.4): 4.87; pIC50 (MsepCSP5; pH 7.4): 4.46
9 | CC/C=C\CCO [Cis-3-hexen-1-ol] | 3.14 | 3.64 | 3.46 | 4.05 |  | 
10 | CC/C=C\CCOC(C)=O [Cis-3-hexenyl acetate] | 4.89 | 4.49 | 5.21 | 4.89 |  | 
11 | OC1CCCCC1 [Cyclohexanol] | 4.15 | 3.86 | 4.47 | 4.27 |  | 
12 | CCCCCCCCCCCC=O [Dodecyl aldehyde] |  |  |  |  | high binding | pKi (MsepCSP5; pH 5.0): 5.14; pIC50 (MsepCSP5; pH 5.0): 4.82; pKi (MsepCSP5; pH 7.4): 5.16; pIC50 (MsepCSP5; pH 7.4): 4.76
13 | CCCCCCCCCCCCCCCCCCCC [Eicosane] | 4.82 | 4.32 | 5.14 | 4.72 |  | 
14 | CCOC(C)=O [Ethylacetate] | 5.05 | 4.71 | 5.37 | 5.12 |  | 
15 | CC12CCC(CC1)C(C)(C)O2 [Eucalyptol] | 5.03 | 4.84 | 5.35 | 5.24 | high binding affinity | 
16 | CCCCCCCCCCCCCCCC [Hexadecane] | 4.13 | 4.23 | 4.45 | 4.64 |  | 
17 | CCCCCC=O [Hexanal] | 5.03 | 4.67 | 5.35 | 5.07 | high binding | 
18 | CCCCCC [Hexane] | 4.73 | 4.83 | 5.05 | 5.23 |  | 
19 | C=CC(C)(O)CCC=C(C)C (stereo not shown) [Linalool] | 4.38 | 4.18 | 4.71 | 4.59 |  | 
20 | C=C(C)[C@H]1CC=C(C)CC1 [R-(+)-Limonene] |  |  |  |  |  | pKi (MsepCSP5; pH 5.0): 5.29; pIC50 (MsepCSP5; pH 5.0): 4.96; pKi (MsepCSP5; pH 7.4): 4.82; pIC50 (MsepCSP5; pH 7.4): 4.42
21 | CCC/C=C/C=O [Trans-2-hexenal] | 4.36 | 4.64 | 4.68 | 5.04 | moderate binding | 
22 | CC1=CC=C(C(C)C)CC1 [α -Terpinene] |  |  |  |  |  | pKi (MsepCSP5; pH 5.0): 5.09; pIC50 (MsepCSP5; pH 5.0): 4.77; pKi (MsepCSP5; pH 7.4): 5.06; pIC50 (MsepCSP5; pH 7.4): 4.65
23 | CC(=O)/C=C/C1=C(C)CCCC1(C)C [β-Lonone] |  |  |  |  |  | pKi (MsepCSP5; pH 5.0): 5.68; pIC50 (MsepCSP5; pH 5.0): 5.36; pKi (MsepCSP5; pH 7.4): 5.30; pIC50 (MsepCSP5; pH 7.4): 4.89
24 | Farnesene |  |  |  |  |  | pKi (MsepCSP5; pH 5.0): 4.45; pIC50 (MsepCSP5; pH 5.0): 4.13; pKi (MsepCSP5; pH 7.4): 4.67; pIC50 (MsepCSP5; pH 7.4): 4.26

Continued, in another order:

Row | pIC50 (MsepCSP5; IC50, pH 5.0) | pIC50 (MsepCSP5; IC50, pH 7.4) | pKi (MsepCSP5; Ki, pH 5.0) | pKi (MsepCSP5; Ki, pH 7.4) | binding affinity to MsepCSP5 (in words) (MsepCSP5; pH 5.0) | Molecule | other results
25 | 4.89 | 4.74 | 5.21 | 5.14 | high binding affinity | C=CC(C)(O)CCC=C(C)CCC=C(C)C (mixture of isomers) [Nerolidol] | 
26 | 4.96 | 4.32 | 5.29 | 4.73 |  | COC(=O)c1ccccc1 [Methyl benzoate] | females attracted to / preferring the volatile (M. separata [2]): 70%; behavioral response of M. separata to the volatile (in words) (M. separata [2]): strong positive responses; males attracted to / preferring the volatile (M. separata [2]): 67%
27 | 4.82 | 4.31 | 5.15 | 4.71 |  | CCCCCCCCCCCCCCCCCCC [Nonadecane] | 
28 | 5.14 | 4.63 | 5.47 | 5.03 |  | CCCCCCCC [Octane] | 
29 | 5.08 | 4.36 | 5.40 | 4.76 |  | CC1=CCC(=C(C)C)CC1 [Terpinolene] | 
30 | 4.66 | 4.68 | 4.98 | 5.09 |  | CCCCCCCCCCCCCC [Tetradecane] | 
31 | 4.77 | 4.47 | 5.09 | 4.87 | high binding affinity | CCC/C=C/CO [Trans-2-hexen-1-ol] | 
32 | 3.32 | 3.28 | 3.64 | 3.68 |  | CCCCCCCCCCCCC [Tridecane] | 
33 | 4.90 | 3.70 | 5.22 | 4.11 | high binding affinity | CC1=CC[C@@H](C(C)(C)O)CC1 [α -Terpineol] | 
